A word on the pKi: it is −log10 of the Ki, conventionally taken in molar units. In general, logP refers to the decadic logarithm of the partition coefficient of the neutral form, usually between octanol and water. A lower logP goes with a more hydrophilic compound.

The structures appear in SMILES notation. pKi: −log10 of the molar value. Where two headings read alike, the source gives them in different places.

Data set [1] addresses T1, PSMA (Homo sapiens, UniProt Q04609). As to conditions: for comparison; cited from earlier work.
In data set [2] the target is T1, PSMA. Kind of data set: PSMA inhibition assay. The class given is biochemical. As to conditions: LNCaP cell lysates, 4 μM NAAG. In outline:
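PSMA source: LNCaP cell lysate. Test compound (0.01 nM–100 μM) incubated with 4 μM NAAG, 37 °C, 2 h. Released glutamate detected with Amplex Red glutamic acid working solution, 37 °C, 60 min; fluorescence ex 490/em 642 nm. IC50 from semilog inhibition curves, then Ki by Cheng–Prusoff. Triplicates; whole inhibition study repeated at least once.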

Data set [3] can be described thus: Octanol-water partition coefficient. The class given is physicochemical. The note with it: pH 7.4.
The test system of the next data set is kidneys. The data set can be described thus: Radiation dosimetry. The class given is in vivo, NOD-SCID mice.
Data set [4] relates to PSMA^+ PC3 PIP and PSMA^− PC3 flu xenografts. Kind of data set: Small animal PET imaging. The class given is in vivo, NOD-SCID mice. The method in brief: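 Male NOD-SCID mice given 1 × 106 PSMA+ PC3 PIP and PSMA− PC3 flu cells s.c. in opposite flanks, cells trypsinized at 80–90% confluence into HBSS. Imaged at 3–5 mm tumors after i.v. 0.36 mCi (13.3 MBq) radiotracer in 0.2 mL PBS under isoflurane/oxygen. PET/CT at 30, 60, 120 min; 10 min per bed, 20 min total; 250–700 keV; FORE/2D-OSEM, decay/dead-time/scatter corrected.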

T1 sequence (Q04609 whole entry): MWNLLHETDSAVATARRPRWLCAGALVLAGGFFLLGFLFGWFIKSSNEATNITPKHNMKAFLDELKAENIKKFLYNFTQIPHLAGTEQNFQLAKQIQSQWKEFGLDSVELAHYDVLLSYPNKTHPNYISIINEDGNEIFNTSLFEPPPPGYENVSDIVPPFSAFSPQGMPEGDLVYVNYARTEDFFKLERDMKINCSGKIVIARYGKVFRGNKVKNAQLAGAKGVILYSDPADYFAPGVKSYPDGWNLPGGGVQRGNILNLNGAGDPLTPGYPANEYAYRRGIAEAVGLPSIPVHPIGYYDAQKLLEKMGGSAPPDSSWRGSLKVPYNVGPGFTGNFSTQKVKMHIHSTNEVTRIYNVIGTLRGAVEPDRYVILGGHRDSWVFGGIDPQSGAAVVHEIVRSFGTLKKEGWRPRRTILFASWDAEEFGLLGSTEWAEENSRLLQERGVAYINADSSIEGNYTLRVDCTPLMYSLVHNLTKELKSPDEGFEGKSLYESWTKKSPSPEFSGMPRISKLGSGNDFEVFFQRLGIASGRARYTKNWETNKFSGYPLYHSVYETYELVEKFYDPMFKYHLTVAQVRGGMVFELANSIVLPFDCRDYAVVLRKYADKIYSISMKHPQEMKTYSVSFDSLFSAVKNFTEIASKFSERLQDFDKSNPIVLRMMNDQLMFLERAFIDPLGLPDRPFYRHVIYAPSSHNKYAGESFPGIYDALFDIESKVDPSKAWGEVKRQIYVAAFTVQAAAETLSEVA

As to `O=C(O)CCC(NC(=O)NC(CCCCNC(=O)c1ccc(F)cc1)C(=O)O)C(=O)O` (stereo not shown) [DCFBzL], the pKi at PSMA [1] was 9.72.

On to `O=C(O)CCC(NC(=O)NC(CCCCNC(=O)CCc1cn(CCF)nn1)C(=O)O)C(=O)O` (stereo not shown) [YC-88, 2-[3-(1-Carboxy-5-{3-[1-(2-fluoroethyl)-1 H-1,2,3-tria-zol-yl]propanamido}pentyl)ureido]pentanedioic Acid], for which the pKi at PSMA [2] (37 °C, 2 h, Cheng–Prusoff conversion) was 7.89; on PSMA [2] (read-out: Ki 95% confidence intervals), 7.72 to 8.06.

In the case of `O=C(O)CCC(NC(=O)NC(CCCCNC(=O)c1ccc([18F])nc1)C(=O)O)C(=O)O` (stereo not shown) [[^18F]DCFPyL, 2-(3-{1-carboxy-5-[(6-[^18F]fluoropyridine-3-carbonyl)-amino]-pentyl}-ureido)-pentanedioic acid, reference compound], in data set [3], the logP was -3.27. In addition, in the data set on kidneys (male, NOD-SCID, mouse, in vivo), the AUC is recorded as 340.74 % ID/g-h and the biological half-life was determined as 1.20 h.

For `O=C(O)CCC(NC(=O)NC(CCCCNC(=O)CCc1cn(CC[18F])nn1)C(=O)O)C(=O)O` (stereo not shown) [[^18F]YC-88, 2-[3-(1-carboxy-5-{3-[1-(2-[^18F]fluoroethyl)-1H-1,2,3-triazol-yl]propanamido}pentyl)ureido]-pentanedioic acid], the logP in data set [3] (1-octanol and PBS) is on record as −3.91. Also, in the data set on kidneys (kidneys), the AUC amounted to 70.7 % ID/g-h; the “AUC ratio (agent/YC-88)” value is 1; the “kidney absorbed dose, decrease compared to [^18F]DCFPyL” value is recorded as ~5 fold. The compound further had a biological half-life in the data set with kidneys (kidneys, single exponential fit of % ID/g data) of 1.52 h. Moreover, the “uptake in normal tissues on PET images” value in data set [4] (30, 60, 120 min postinjection) is given as “extremely low uptake”. Further, the “PSMA^+ PC3 PIP tumor uptake on PET images” value in data set [4] (as early as 30 min postinjection, 0.36 mCi i.v.) is given as “Intense”.

Source of the values: article PMC5516890 (Bioconjugate chemistry, 2016).
